Measurements reported in paper PMC5598404 (Toxicology Reports, 2015).

Tests used:
[1] = system: human breast cancer MCF7 cells; assay: CytoTox 96 Non-Radioactive Cytotoxicity Assay, breast cancer MCF7 cells; type: cell-based; settings: MCF7, 12.5-200 μg/mL, 24 h and 48 h
Procedure, shortened: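 MCF7 cells from ATCC, grown in ATCC-formulated medium at 37 °C and 5% CO2. Seeded at 10,000 cells/well and grown to 70–80% confluence. Test compounds (DMSO stocks) were added at 200, 100, 50, 25 and 12.5 μg/mL (≈ μM, MW ~1000) for 24 h and 48 h. Negative control was 2% final DMSO. Read by CytoTox 96 kit; three independent experiments, each in triplicate.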

[2] = system: human breast cancer Sk-Br-3 cells; assay: CytoTox 96 Non-Radioactive Cytotoxicity Assay, breast cancer Sk-Br-3 cells; type: cell-based
Procedure, shortened: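 Sk-Br-3 cells (ATCC) were kept in ATCC-formulated medium under 5% CO2 at 37 °C, plated at 10,000 cells/well and grown to 70–80% confluence. They were then exposed for 24 h or 48 h to test compounds from DMSO stocks at 400, 200, 100, 50 and 25 μg/mL. Cells given 2% DMSO (final) were the negative control. Cytotoxicity was read by CytoTox 96 kit in three independent experiments, each run in triplicate.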

[3] = contain methionine sulfoxide in their ring; cited from earlier work

NαC-[Met-Leu-Val-Phe-Pro-Leu-Phe-Ile] (head to tail) [[MetO]-LOB1, [1-8-NαC],[1-Rs,Ss-MetO]-linusorb-B1]
Effect on MCF7 cells (in words) [1]: small cytoprotective effects | Cytotoxicity towards Sk-Br-3 cells, 24 h, 400 μg/mL ([2]; Sk-Br-3, 24 h exposure, 400 μg/mL, three independent experiments in triplicate): 28% | Concentration dependence of cytotoxicity towards Sk-Br-3 cells ([2]; Sk-Br-3, 24 h exposure, 25-400 μg/mL): only showed cytotoxicity at 400 μg/mL | Cytotoxicity towards Sk-Br-3 cells, 48 h, 400 μg/mL ([2]; Sk-Br-3, 48 h exposure, 400 μg/mL, three independent experiments in triplicate): maintained their respective cytotoxicity | Relative hydrophobicity of methionine sulfoxide LOBs [3]: less hydrophobic than their methionine containing counterparts
